Test results: PMC4749511 (Bioorganic & medicinal chemistry, 2015)
“Also recorded” adds a separate entry of the source.

Tested on: GFP-Ras2p reporter
Assay: not given
Settings: yeast cells; cited from earlier work

| Compound | GFP-Ras2p reporter mislocalization (in words) |
| --- | --- |
| O=C(O)c1ccc(NC(c2ccccc2)c2ccc3cccnc3c2O)cc1 (stereo not drawn) [Compound 1, 4-(((8-Hydroxyquinolin-7-yl)(phenyl)methyl)amino)benzoic acid] | mislocalizes a GFP-Ras2p reporter |

Molecular target: T1, human Rce1 (HsRce1) (Homo sapiens, UniProt Q9Y256)
T1 sequence (Q9Y256 1-329): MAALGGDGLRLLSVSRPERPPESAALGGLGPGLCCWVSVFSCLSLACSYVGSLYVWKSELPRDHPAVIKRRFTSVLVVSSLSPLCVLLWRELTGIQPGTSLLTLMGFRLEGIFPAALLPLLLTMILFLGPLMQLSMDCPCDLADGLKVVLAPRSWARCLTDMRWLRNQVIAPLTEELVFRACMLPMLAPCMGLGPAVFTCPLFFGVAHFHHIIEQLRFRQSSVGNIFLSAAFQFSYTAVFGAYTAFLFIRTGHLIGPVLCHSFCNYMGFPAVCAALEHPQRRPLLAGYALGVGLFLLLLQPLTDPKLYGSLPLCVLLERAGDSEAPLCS
Assay: In vitro fluorescence-based CaaX proteolysis assay
Assay type: biochemical
Settings: single-point, 10 μM
Procedure, shortened: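 Membranes from yeast expressing HsRce1, in 200 mM Tris pH 7.5, 200 mM NaCl, 1 mg/mL BSA. Preincubated with test compound (from 50× DMSO stock) for 15 min at 30 °C in duplicate wells. Started with quenched ABZ-KSKTKC(farnesyl)QLIM at 20 μM final; membranes 0.25 mg/mL final. Fluorescence 320/420 nm read every 30-60 s for 60 min at 30 °C. Initial velocities expressed as % of DMSO control, normalised by trypsin (10 μg/mL) full digestion.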

| Compound | HsRce1 inhibition (in words) |
| --- | --- |
| c1ccc(NC(c2ccccc2)c2ccc3ccccc3c2)cc1 (stereo not drawn) [Compound 44, N-(naphthalen-2-yl(phenyl)methyl)aniline] | little inhibitory activity |
| CCOC(=O)c1ccc(NC(c2ccccc2)c2ccc(Br)cc2)cc1 (stereo not drawn) [Compound 49, Ethyl 4-(((4-bromophenyl)(phenyl)methyl)amino)benzoate] | relatively inactive |
| O=C(O)c1ccc(NC(c2ccccc2)c2ccc(Br)cc2)cc1 (stereo not drawn) [Compound 52, 4-(((4-Bromophenyl)(phenyl)methyl)amino) benzoic acid] | relatively inactive |
| O=C(O)c1ccc(NC(c2ccc3cccnc3c2O)c2c(F)cc(Br)cc2F)cc1 (stereo not drawn) [Compound 25, 4-(((4-Bromo-2,6-difluorophenyl)(8-hydroxyquinolin-7-yl)methyl)amino)benzoic acid] | no significant reduction in Rce1 activity |
| Oc1c(C(Nc2ccccc2)c2ccccc2)cc(Br)c2ccccc12 (stereo not drawn) [Compound 33, 4-Bromo-2-(phenyl(phenylamino)methyl)naphthalen-1-ol] | retained inhibitory activity |
| C[C@@H](N[C@H](c1ccccc1)c1c(O)ccc2ccccc12)c1ccccc1 [Compound 47] | weaker inhibitors |
| O=[N+]([O-])c1ccc(C(Nc2ccccc2)c2ccc3cccnc3c2O)cc1 (stereo not drawn) [Compound 7, reference compound] | did not inhibit HsRce1 activity significantly |
| Oc1c(C(Nc2ccccc2)c2c(F)cc(Br)cc2F)ccc2cccnc12 (stereo not drawn) [Compound 24, 7-((4-Bromo-2,6-difluorophenyl)(phenylamino)methyl)quinolin-8-ol] | no significant reduction in Rce1 activity |
| Methyl 4-(((8-methoxyquinolin-7-yl)(phenyl)methyl)amino)benzoate [Compound 32] | little inhibitory activity |
| Oc1c(CNc2ccccc2)ccc2cccnc12 [Compound 20, 7-((Phenylamino)methyl)quinolin-8-ol] | no significant effect on Rce1 proteolysis activity |
| c1ccc(NC(c2ccccc2)c2ccc3cccnc3c2)cc1 (stereo not drawn) [Compound 43, N-(Phenyl(quinolin-7-yl)methyl)aniline] | little inhibitory activity |
| N#Cc1ccc(C(Nc2ccc(C(=O)O)cc2)c2ccc3cccnc3c2O)cc1 (stereo not drawn) [Compound 3, 4-(((4-Cyanophenyl)(8-hydroxyquinolin-7-yl)methyl)amino)benzoic acid] | did not inhibit HsRce1 activity significantly |
| CCCCCCCCOc1ccc(C(Nc2ccccc2)c2ccc3cccnc3c2O)cc1 (stereo not drawn) [Compound 26, 7-((4-(Octyloxy)phenyl)(phenylamino)methyl)quinolin-8-ol] | did not inhibit HsRce1 activity significantly |
| O=C(O)c1ccc(NC(c2ccc(Br)cc2)c2ccc(Br)cc2)cc1 [Compound 53, 4-((bis(4-Bromophenyl)methyl)amino)benzoic acid] | relatively inactive |
| Oc1ccc2ccccc2c1C(Nc1ccccc1)c1ccccc1 (stereo not drawn) [Compound 34, 1-(Phenyl(phenylamino)methyl)naphthalen-2-ol] | weaker inhibitors |
| Oc1ccc2ccc(O)c(C(Nc3ccccc3)c3ccccc3)c2c1 (stereo not drawn) [Compound 35, 1-(Phenyl(phenylamino)methyl)naphthalene-2,7-diol] | weaker inhibitors |
| O=C(O)c1ccc(NC(c2ccccn2)c2ccc3cccnc3c2O)cc1 (stereo not drawn) [Compound 15, 4-(((8-Hydroxyquinolin-7-yl)(pyridin-2-yl)methyl)amino)benzoic acid] | no significant reduction in Rce1 activity |
| CCOC(=O)c1ccc(NC(c2ccc(Br)cc2)c2ccc(Br)cc2)cc1 [Compound 50, Ethyl 4-((bis(4-bromophenyl)methyl)amino)benzoate] | relatively inactive |
| O=C(O)c1ccc(NC(c2ccccc2)c2ccccc2)cc1 [Compound 51, 4-(Benzhydrylamino)benzoic acid] | inactive; also recorded: Neither the ethyl ester 48 nor the acid derivative 51 showed any effect upon inhibition of the enzyme |
| O=C(O)c1ccc(NC(c2cccnc2)c2ccc3cccnc3c2O)cc1 (stereo not drawn) [Compound 16, 4-(((8-Hydroxyquinolin-7-yl)(pyridin-3-yl)methyl)amino)benzoic acid] | no significant reduction in Rce1 activity |
| CCOC(=O)c1ccc(NC(c2ccccc2)c2ccccc2)cc1 [Compound 48, Ethyl 4-(benzhydrylamino)benzoate] | Neither the ethyl ester 48 nor the acid derivative 51 showed any effect upon inhibition of the enzyme |

Tested on: EGFP-H-Ras
Assay: EGFP-H-Ras plasma membrane localization by confocal microscopy
Assay type: cell-based, human
Settings: HCT-116 cells, FTI 2 μM, 20 hours
Procedure, shortened: (§1)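 HCT-116 cells (DMEM, 10% FBS, 1% NEAA, 37 °C, 5% CO2) seeded at 4 × 10^4 per glass-bottom well and transfected 24 h later with the EGFP-Ras plasmid (0.5 μg DNA per 1 μL TrueFect). Treated with FTI or DMSO vehicle for 20 h, then live confocal imaging (488 nm excitation, 500-600 nm emission), at least 40 cells per condition. Normalised (0-1) line-scan intensity across each cell; PM width 1 μm.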

| Compound | H-Ras PM association (percent of total fluorescence at the PM) [%] |
| --- | --- |
| CC[C@H](C)[C@@H](CO[C@@H](Cc1ccccc1)C(=O)N[C@@H](CCS(C)(=O)=O)C(=O)OC(C)C)NC[C@@H](N)CS [L744,832] | < 10 |

Molecular target: rat FTase (Rattus norvegicus, UniProt Q02293+Q04631)
Assay: Fluorescence-based FTase assay
Assay type: biochemical
Settings: tested at 10, 25 and 50 μM
Procedure, shortened: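 Rat FTase added in enzyme solution (62.5 nM FTase, Tris pH 7.5, ZnCl2, MgCl2, KCl, DTT, BSA) to start reaction. Wells held dansyl-GCVLS, FPP, DTT, Tris pH 7.5, MgCl2, ZnCl2, octyl-β-D-glucopyranoside and test compound in DMSO (12.5 μL DMSO per 250 μL). Fluorescence read at 340 nm excitation, 535 nm emission, every 40 s for 1 h. Rate from first 10 min converted to nM/s via νi = RP/ΔF.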

| Compound | FTase activity inhibition (in words) |
| --- | --- |
| O=C(O)c1cccc(NC(c2ccccc2)c2ccc3ccccc3c2O)c1 (stereo not drawn) [Compound 30, 3-(((1-Hydroxynaphthalen-2-yl)(phenyl)methyl)amino)benzoic acid] | not inhibited |
| Oc1c(C(Nc2ccccc2)c2ccccc2)ccc2cccnc12 (stereo not drawn) [Compound 2, 7-(Phenyl(phenylamino)methyl)quinolin-8-ol] | not inhibited |
| O=C(O)c1ccc(NC(c2ccc(Br)cc2)c2ccc3cccnc3c2O)cc1 (stereo not drawn) [Compound 5, 4-(((4-Bromophenyl)(8-hydroxyquinolin-7-yl)methyl)amino)benzoic acid] | not inhibited |

Tested on: EGFP-K-Ras (K-Ras4b)
Assay: EGFP-K-Ras plasma membrane localization by confocal microscopy
Assay type: cell-based, human
Settings: HCT-116 cells, FTI 2 μM, 20 hours
Procedure, shortened: as §1

| Compound | K-Ras PM association (percent of total fluorescence at the PM) [%] |
| --- | --- |
| CC[C@H](C)[C@@H](CO[C@@H](Cc1ccccc1)C(=O)N[C@@H](CCS(C)(=O)=O)C(=O)OC(C)C)NC[C@@H](N)CS [L744,832] | ~35 |

Same assay, conditions: HCT-116 cells, Rce1 inhibitor 25 μM, 20 hours

| Compound | K-Ras PM association (percent of total fluorescence at the PM) |
| --- | --- |
| O=C(O)c1ccc(NC(c2ccccc2)c2ccc3cccnc3c2O)cc1 (stereo not drawn) [Compound 1, 4-(((8-Hydroxyquinolin-7-yl)(phenyl)methyl)amino)benzoic acid] | more effective at mislocalizing K-Ras than the FTI |
| O=C(O)c1ccc(NC(c2ccc3cccnc3c2O)C2CCCCC2)cc1 (stereo not drawn) [Compound 17, 4-((Cyclohexyl(8-hydroxyquinolin-7-yl)methyl)amino)benzoic acid] | more effective at mislocalizing K-Ras than the FTI |
| O=C(O)c1ccc(NC(c2ccc(F)cc2)c2ccc3cccnc3c2O)cc1 (stereo not drawn) [Compound 6, 4-(((4-Fluorophenyl)(8-hydroxyquinolin-7-yl)methyl)amino)benzoic acid] | more effective at mislocalizing K-Ras than the FTI |
| Oc1c(C(Nc2ccccc2)c2ccccc2)ccc2cccnc12 (stereo not drawn) [Compound 2, 7-(Phenyl(phenylamino)methyl)quinolin-8-ol] | more effective at mislocalizing K-Ras than the FTI |

Tested on: EGFP-N-Ras
Assay: EGFP-N-Ras plasma membrane localization by confocal microscopy
Assay type: cell-based, human
Settings: HCT-116 cells, FTI 2 μM, 20 hours
Procedure, shortened: as §1

| Compound | N-Ras PM association (percent of total fluorescence at the PM) [%] |
| --- | --- |
| CC[C@H](C)[C@@H](CO[C@@H](Cc1ccccc1)C(=O)N[C@@H](CCS(C)(=O)=O)C(=O)OC(C)C)NC[C@@H](N)CS [L744,832] | < 10 |

Molecular target: T1, human Rce1 (HsRce1)
Assay: not given
Settings: read-out: HsRce1 IC50; in vitro proteolysis assay; cited from earlier work

| Compound | IC50 [µM] |
| --- | --- |
| O=C(O)c1ccc(NC(c2ccccc2)c2ccc3cccnc3c2O)cc1 (stereo not drawn) [Compound 1, 4-(((8-Hydroxyquinolin-7-yl)(phenyl)methyl)amino)benzoic acid] | 9 |
